Source: ChEMBL document CHEMBL1124811, “Cyclic hexapeptide oxytocin antagonists. Potency-, selectivity-, and solubility-enhancing modifications” (J Med Chem, 1990)
Converted amounts (≈) assume the structure as drawn. Non-standard residues stand in square brackets, D forms with d. Residues, ends and D or L forms follow the SMILES beside them. Piz(1,6-dehydro) = O=C(O)[C@@H]1CCC=NN1; dPiz(1,6-dehydro) = O=C(O)[C@H]1CCC=NN1; dNMeF = CN[C@H](Cc1ccccc1)C(=O)O; Pip = O=C(O)[C@@H]1CCCCN1; dPip = O=C(O)[C@H]1CCCCN1; Orn = NCCC[C@H](N)C(=O)O

How the values were obtained:
Oxytocin receptor = target: T1, Oxytocin receptor (Rattus norvegicus, UniProt P70536); test: Inhibition of [3H]- oxytocin binding to rat uterine Oxytocin receptor
T1 sequence (P70536 whole entry): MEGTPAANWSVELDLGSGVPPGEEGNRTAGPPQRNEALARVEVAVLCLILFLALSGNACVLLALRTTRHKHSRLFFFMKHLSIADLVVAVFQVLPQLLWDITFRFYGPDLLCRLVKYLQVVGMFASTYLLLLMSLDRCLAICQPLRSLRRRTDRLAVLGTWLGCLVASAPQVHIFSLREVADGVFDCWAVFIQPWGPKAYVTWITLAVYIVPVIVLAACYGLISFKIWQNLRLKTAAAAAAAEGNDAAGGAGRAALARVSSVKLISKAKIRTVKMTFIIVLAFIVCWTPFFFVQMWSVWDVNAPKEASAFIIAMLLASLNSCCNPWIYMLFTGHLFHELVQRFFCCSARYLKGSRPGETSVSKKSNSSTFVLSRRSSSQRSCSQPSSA
In short: (§1)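 Radioligand competition binding. Ki derived from IC50 values from competition curves; reported as group means ± SEM of three or more replicate determinations unless noted otherwise.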

Vasopressin V1 receptor = Vasopressin V1 receptor (Rattus norvegicus, UniProt P48974+P30560); test: Inhibition of [3H]arginine vasopressin binding to rat liver Vasopressin V1 receptor; in short: as §1
Vasopressin V2 receptor = Vasopressin V2 receptor (Rattus norvegicus, UniProt Q00788); test: Inhibition of [3H]arginine vasopressin binding to rat kidney medulla Vasopressin V2 receptor; in short: as §1
Chain of Vasopressin V2 receptor (Q00788 whole entry): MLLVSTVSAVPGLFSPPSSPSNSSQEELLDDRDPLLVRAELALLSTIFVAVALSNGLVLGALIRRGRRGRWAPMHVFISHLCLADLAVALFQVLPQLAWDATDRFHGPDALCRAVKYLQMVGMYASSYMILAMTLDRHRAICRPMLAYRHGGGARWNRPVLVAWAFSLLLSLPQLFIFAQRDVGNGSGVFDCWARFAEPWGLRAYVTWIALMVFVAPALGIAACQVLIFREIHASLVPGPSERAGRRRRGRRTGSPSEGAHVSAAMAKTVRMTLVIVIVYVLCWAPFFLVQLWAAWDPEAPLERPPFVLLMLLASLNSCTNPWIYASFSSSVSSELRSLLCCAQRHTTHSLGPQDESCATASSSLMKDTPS

[1] = Solubility at 25 degree C and pH of 7.4; type: physicochemical; conditions: pH 7.4; read-out: S
[2] = target: T2, Oxytocin receptor (Rattus norvegicus) (UniProt P70536); test: Inhibition of binding of [3H]- oxytocin to rat uterine Oxytocin receptor; conditions: concentration not given here; in short: as §1
T2 sequence (whole entry): T1 sequence (P70536 whole entry)

[3] = target: Vasopressin V1 receptor (Rattus norvegicus) (UniProt P48974+P30560); test: Inhibition of binding of [3H]-arginine vasopressin to rat liver Vasopressin V1 receptor at a concentration of 10000 nM
Chain of Vasopressin V1 receptor (Rattus norvegicus) (P30560 whole entry, looked up): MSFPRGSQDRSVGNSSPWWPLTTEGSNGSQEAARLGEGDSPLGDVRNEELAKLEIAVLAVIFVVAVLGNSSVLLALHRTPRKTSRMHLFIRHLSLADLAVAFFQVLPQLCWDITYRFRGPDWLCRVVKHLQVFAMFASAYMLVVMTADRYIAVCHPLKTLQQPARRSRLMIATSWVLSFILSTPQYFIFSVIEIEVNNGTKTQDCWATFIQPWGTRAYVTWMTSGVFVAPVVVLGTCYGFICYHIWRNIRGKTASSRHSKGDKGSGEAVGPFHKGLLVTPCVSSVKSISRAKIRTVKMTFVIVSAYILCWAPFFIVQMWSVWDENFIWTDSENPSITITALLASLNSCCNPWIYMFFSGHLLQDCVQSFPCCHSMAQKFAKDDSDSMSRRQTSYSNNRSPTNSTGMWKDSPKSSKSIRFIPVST
Chain of Vasopressin V1 receptor (Rattus norvegicus) (P48974 whole entry, looked up): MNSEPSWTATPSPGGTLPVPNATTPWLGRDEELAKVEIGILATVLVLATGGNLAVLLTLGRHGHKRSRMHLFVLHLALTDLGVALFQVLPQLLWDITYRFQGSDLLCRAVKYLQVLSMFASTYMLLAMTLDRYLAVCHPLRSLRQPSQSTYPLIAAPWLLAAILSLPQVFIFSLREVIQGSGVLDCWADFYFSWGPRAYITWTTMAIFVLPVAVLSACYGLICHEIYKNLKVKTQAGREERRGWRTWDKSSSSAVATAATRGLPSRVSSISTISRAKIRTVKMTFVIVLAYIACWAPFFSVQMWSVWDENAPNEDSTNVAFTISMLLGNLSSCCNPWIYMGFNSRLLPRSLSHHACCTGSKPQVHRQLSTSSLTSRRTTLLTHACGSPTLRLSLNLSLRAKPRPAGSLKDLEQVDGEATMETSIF

[4] = target: Vasopressin V2 receptor (Rattus norvegicus) (UniProt Q00788); test: Inhibition of binding of [3H]-arginine vasopressin to rat kidney medulla Vasopressin V2 receptor at a concentration of 10000 nM
Chain of Vasopressin V2 receptor (Rattus norvegicus) (Q00788 whole entry): as the sequence (Q00788 whole entry) above

[5] = Solubility at 25 degree C and pH of 5.0; type: physicochemical; conditions: pH 5; read-out: S
[6] = Solubility at 25 degree C and pH of 10.8; type: physicochemical; conditions: pH 10.8; read-out: S
[7] = Solubility at 25 degree C and pH of 7.0; type: physicochemical; conditions: pH 7; read-out: S

| Compound | Ki (Oxytocin receptor) [nM] | Ki (Vasopressin V1 receptor) [nM] | Ki (Vasopressin V2 receptor) [nM] | also measured |
| --- | --- | --- | --- | --- |
| CC[C@H](C)[C@@H]1NC(=O)[C@@H](Cc2ccc3ccccc3c2)NC(=O)[C@@H]2CCCN2C(=O)[C@@H](Cc2c[nH]cn2)NC(=O)[C@@H]2CCCCN2C(=O)[C@H]2CCCCN2C1=O | 1.6 | 760 | 320 |  |
| CC[C@H](C)[C@@H]1NC(=O)[C@@H](Cc2ccccc2)NC(=O)[C@@H]2CCCN2C(=O)[C@@H](Cc2ccccc2)N(C)C(=O)[C@@H]2CCCCN2C(=O)[C@H]2CCCCN2C1=O | 83 | 890 | 1600 | solubility [1]: 2 µg/mL (≈ 2.7 µM) |
| CC[C@H](C)[C@@H]1NC(=O)[C@@H](Cc2ccccc2)NC(=O)[C@@H]2CCCN2C(=O)[C@@H](C)N(C)C(=O)[C@@H]2CCCCN2C(=O)[C@H]2CCCCN2C1=O | 490 | > 10000 | > 10000 |  |
| C[C@@H]1NC(=O)[C@@H](Cc2ccccc2)NC(=O)[C@@H]2CCCN2C(=O)[C@@H](Cc2ccccc2)N(C)C(=O)[C@@H]2CCCCN2C(=O)[C@H]2CCCCN2C1=O (cyclo(A[dPip][Pip][dNMeF]P[dF])) | 12000 | > 30000 | > 30000 |  |
| CC[C@H](C)[C@@H]1NC(=O)[C@@H](Cc2c[nH]c3ccccc23)NC(=O)[C@@H]2CCCN2C(=O)[C@@H](Cc2ccccc2)N(C)C(=O)[C@H](CCCN)NC(=O)[C@H]2CCCCN2C1=O (cyclo(I[dPip][Orn][dNMeF]P[dW])) | 49 | 1000 | 500 |  |
| CC[C@H](C)[C@@H]1NC(=O)[C@@H](C)NC(=O)[C@@H]2CCCN2C(=O)[C@@H](Cc2ccccc2)NC(=O)[C@@H]2CCCCN2C(=O)[C@H]2CCCCN2C1=O (cyclo(I[dPip][Pip][dF]P[dA])) |  |  |  | inhibition [2]: 0%; inhibition [3]: 0%; inhibition [4]: 4% |
| CC[C@H](C)[C@@H]1NC(=O)[C@@H](Cc2ccccc2)NC(=O)[C@@H]2CCCN2C(=O)[C@@H](Cc2ccccc2)NC(=O)[C@@H]2CCCCN2C(=O)[C@H]2CCCCN2C1=O (cyclo(I[dPip][Pip][dF]P[dF])) | 140 | 1600 | 4500 |  |
| CC[C@H](C)[C@@H]1NC(=O)[C@@H](Cc2c[nH]c3ccccc23)NC(=O)[C@@H]2CCCN2C(=O)[C@@H](Cc2c[nH]cn2)NC(=O)[C@@H]2CCCCN2C(=O)[C@H]2CCCCN2C1=O (cyclo(I[dPip][Pip][dH]P[dW])) |  | 2200 | 1800 | solubility [5]: 2000 µg/mL (≈ 2650 µM); solubility [6]: 110 µg/mL (≈ 146 µM) |
| CC[C@H](C)[C@@H]1NC(=O)[C@@H](Cc2c[nH]c3ccccc23)NC(=O)[C@@H]2CCCN2C(=O)[C@@H](Cc2ccccc2)N(C)C(=O)[C@@H]2CCCCN2C(=O)[C@H]2CCCCN2C1=O (cyclo(I[dPip][Pip][dNMeF]P[dW])) | 8.1 | 3500 | 260 |  |
| CCOc1ccc(C[C@H]2NC(=O)[C@@H]3CCCN3C(=O)[C@@H](Cc3ccccc3)N(C)C(=O)[C@@H]3CCCCN3C(=O)[C@H]3CCCCN3C(=O)[C@H]([C@@H](C)CC)NC2=O)cc1 (cyclo(I[dPip][Pip][dNMeF]P[dY](Et))) | 49 | 20000 | 250 |  |
| CC[C@H](C)[C@@H]1NC(=O)[C@@H](Cc2ccccc2)NC(=O)[C@@H]2CCCN2C(=O)[C@@H](Cc2ccccc2)N(C)C(=O)[C@@H]2CCC=NN2C(=O)[C@H]2CCC=NN2C1=O (cyclo(I[dPiz(1,6-dehydro)][Piz(1,6-dehydro)][dNMeF]P[dF])) | 7.3 |  |  | solubility [7]: 68 µg/mL (≈ 92 µM) |
| CC[C@H](C)[C@@H]1NC(=O)[C@@H](Cc2ccccc2)NC(=O)[C@@H]2CCCN2C(=O)[C@@H](Cc2ccccc2)N(C)C(=O)[C@@H]2CCCN2C(=O)[C@H]2CCCN2C1=O (cyclo([dNMeF]P[dF]I[dP]P)) | 1400 | 9300 | 33000 |  |
